Results from PubChem BioAssay.
Inconclusive results are not listed.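 How the source made its calls, unless noted: active means inhibition over a set limit, the all-compound mean plus 3 SD, in both replicate runs; inconclusive means over that limit in just one replicate run; inactive means at or under that limit in both runs.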

How the values were obtained:
[1] = OD615 S. cerevisiae growth inhibition, permissive medium, pilot counter-assay, permissive growth control for S. cerevisiae lifespan shortening project (AID 705;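 active means growth inhibition above 25% in both replicates, a cutoff set 3 SD above the mean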); conditions: OD615, 24 h, at 10 µM, hits give high values
Procedure, shortened: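 System: S. cerevisiae with engineered DeaD lifespan system. Medium: SC raffinose/galactose permissive medium. Doses: single compound dose of 10 µM, 0.25% DMSO final. Schedule: 24 h exposure, 30 °C. Measured by: OD615 turbidity read. Read-out: growth inhibition.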

[2] = Restrictive medium S. cerevisiae growth inhibition, OD615, pilot screen of yeast lifespan reduction project, restrictive growth control (AID 706;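 active means growth inhibition above a set limit, 3 SD over mean compound inhibition, in both replicates, cut at about 43% in these data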;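 further: modified DeaD lifespan yeast strain shifted to restrictive glucose medium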); conditions: OD615, 48 h, at 10 µM, hits give high values
Procedure, shortened: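 Assay system – genetically modified Saccharomyces cerevisiae, DeaD replicative lifespan assay strain · Medium – CSMM-D glucose medium · Doses – 10 µM compound, 0.25% DMSO · Times – 4 h pre-incubation, 48 h exposure at 30 °C · Signal – optical density at 615 nm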

[3] = viability gain of MRP-1-high H69AR cells under doxorubicin, pilot screen, MRP-1 activator project, CellTiter-Glo, duplicate (AID 807;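 active means viability increase at or above a cutoff of the median across tested compounds plus 3 SD, cut at about 8.5% in these data, passing the limit was not always enough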;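 further: compound pretreatment 18-22 h then 72 h combined with doxorubicin; 0% = doxorubicin alone and 100% = vehicle without doxorubicin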); conditions: H69AR viability with doxorubicin, CellTiter-Glo luminescence; at 10 µM; hits give high values
[4] = growth suppression of beta-catenin knockout HCT116, pilot screen, human colon tumor cells (AID 823;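 active means cell viability at or below a set limit in both duplicate runs, the limit being the all-compound median minus 4 SD, cut at about 23% in these data, passing the limit was not always enough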;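 further: 0% = wells killed by 20 µM Hyamine and 100% = untreated DMSO cell wells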); conditions: CellTiter-Glo, 60 h, at 10 µM, hits give low values
[5] = growth suppression of PTEN-deleted HCT116, pilot screen, cell-based, HCT116 clonal line, CellTiter-Glo (AID 824;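 active means viability at or below 27.92% in each of two runs, the all-compound median minus 4 SD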;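 further: 0% = 20 µM Hyamine control and 100% = vehicle cell control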); conditions: 60 h, at 10 µM, hits give low values
[6] = inhibitors of the yeast RAM network, pilot screen, dse1pr::URA3 reporter, 5-FOA selection (AID 869);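 further: 0% = DMSO wells with no growth and 100% = 10 µM 1-NA-PP1 with full growth; RAM network block rescues cells from 5-FOA so hits raise OD615 growth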; conditions: S. cerevisiae dse1pr::URA3 5-FOA growth, OD615, 2 d; at 10 µM; hits give high values; strain carries analog-sensitive mutant Cbk1 kinase
[7] = RAM signaling pathway blockade in yeast – S. cerevisiae, Pdr1DBD-CYC8 efflux-inhibited sensitized strain, primary screen (AID 1298;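 active means RAM network inhibition above 8.4% in each of two replicates, 3 SD over the compound average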;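 further: 0% = DMSO untreated cells without growth and 100% = 10 µM 1-NA-PP1 full growth; higher means more yeast growth rescued from 5-FOA killing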); conditions: S. cerevisiae cbk1-as DSE1-URA3 strain, 5-FOA growth OD615, 2 d; at 50 µM; hits give high values

O=C(Nc1cccc2c1CCCC2)c1ccc(Br)o1
inactive: growth inhibition [1] -11.8% | growth inhibition [2] 6.87% | viability increase [3] -1.15% | viability [4] 79.6% | viability [5] 68% | inhibition [6] 2.19% | RAM network inhibition [7] 9.1%

Cc1ccc(S(=O)(=O)N2CCN(C(=O)CN3CCCC3)C2)cc1
inactive: growth inhibition [1] -15.1% | growth inhibition [2] -11.2% | viability increase [3] -0.87% | viability [4] 92.4% | viability [5] 100% | inhibition [6] 1.62% | RAM network inhibition [7] 8.99%

COc1ccc(C2c3sc(=O)[nH]c3SC3C(=O)N(c4ccccc4)C(=O)C32)cc1 (stereo not given)
inactive: growth inhibition [1] -6.11% | growth inhibition [2] 12.6% | viability increase [3] 0.68% | viability [4] 99.9% | viability [5] 99.3% | inhibition [6] 2.98% | RAM network inhibition [7] 5.53%

COc1ccc(CNC(=O)c2cnc3scc(C)n3c2=O)cc1
inactive: growth inhibition [1] -13.9% | growth inhibition [2] -6.35% | viability increase [3] 3.79% | viability [4] 102% | viability [5] 93.8% | inhibition [6] 0.925% | RAM network inhibition [7] 11.9%

CC(C)C(=O)Nc1ccc2c(c1)C(=O)N(CCC(=O)O)C2=O
inactive: growth inhibition [1] -4.82% | growth inhibition [2] -16.1% | viability increase [3] 0.2% | viability [4] 106% | viability [5] 100% | inhibition [6] 2.14% | RAM network inhibition [7] -0.51%

CCC(Sc1nc(C)cc(=O)[nH]1)C(=O)Nc1ccc(Cl)cn1 (stereo not given)
inactive: growth inhibition [1] -2.36% | growth inhibition [2] 26.5% | viability increase [3] -3.4% | viability [4] 98.9% | viability [5] 96.7% | inhibition [6] 1.84% | RAM network inhibition [7] 3.08%

CCOc1ccc(N(CC(=O)O)S(=O)(=O)c2ccc(OC)c(OC)c2)cc1
inactive: growth inhibition [1] -8.3% | growth inhibition [2] -13.4% | viability increase [3] -0.45% | viability [4] 95.5% | viability [5] 95.3% | inhibition [6] 1.32% | RAM network inhibition [7] 1.05%

O=C(Nc1nccs1)C1CCCN(S(=O)(=O)c2cccc3cccnc23)C1 (stereo not given)
inactive: growth inhibition [1] -3.46% | growth inhibition [2] 11.8% | viability increase [3] -1.85% | viability [4] 71.2% | viability [5] 68.6% | inhibition [6] 1.6% | RAM network inhibition [7] 4.95%

COc1ccccc1NC(=O)CSc1nnc(-c2ccccn2)n1Cc1ccco1
inactive: growth inhibition [1] -3.73% | growth inhibition [2] 13.1% | viability increase [3] -3.83% | viability [4] 101% | viability [5] 96.8% | inhibition [6] 1.23% | RAM network inhibition [7] 2.52%

O=C(Nc1ccc(N2CCCCC2)cc1)c1cncc(Br)c1
inactive: growth inhibition [1] 5.98% | growth inhibition [2] 15.3% | viability increase [3] -4.57% | viability [4] 100% | viability [5] 96.8% | inhibition [6] 1.98% | RAM network inhibition [7] 5.26%

CCCS(=O)(=O)NCc1cn2c(C)csc2n1
inactive: growth inhibition [1] -0.385% | growth inhibition [2] 17.2% | viability increase [3] -2.28% | viability [4] 102% | viability [5] 92.6% | inhibition [6] 2.58% | RAM network inhibition [7] 5.52%

CCCC(NS(=O)(=O)c1ccc(OC)cc1)C(=O)O (stereo not given)
inactive: growth inhibition [1] -8.86% | growth inhibition [2] -7.75% | viability increase [3] -1.16% | viability [4] 90.1% | viability [5] 95.4% | inhibition [6] 1.29% | RAM network inhibition [7] 3.19%

CN(Cc1ccccc1)c1nnc(N)s1
inactive: growth inhibition [1] 0.13% | growth inhibition [2] -3.49% | viability increase [3] -2% | viability [4] 105% | viability [5] 102% | inhibition [6] 0.935% | RAM network inhibition [7] 2.5%

CCn1c(CNC(=O)C23CC4CC(CC(C4)C2)C3)nnc1SCC(=O)Nc1nnc(C)s1
inactive: growth inhibition [1] 2.36% | growth inhibition [2] 24.3% | viability increase [3] 0.62% | viability [4] 96.7% | viability [5] 96.9% | inhibition [6] 2.5% | RAM network inhibition [7] 2.71%

Cc1csc(NC(=O)CNS(=O)(=O)c2cccs2)n1
inactive: growth inhibition [1] -4.12% | growth inhibition [2] -18.9% | viability increase [3] -2.55% | viability [4] 93.4% | viability [5] 86.8% | inhibition [6] 0.795% | RAM network inhibition [7] 2.18%

CC1=CC(C)(C)N(C(=O)CSc2nnc(-c3ccccc3)o2)c2ccc(C)cc21
inactive: growth inhibition [1] -10% | growth inhibition [2] 2.73% | viability increase [3] -5.46% | viability [4] 62% | viability [5] 66.2% | inhibition [6] 0.325% | RAM network inhibition [7] 6.03%

CCSc1nnc(NC(=O)CCc2ccccc2)s1
inactive: growth inhibition [1] 0.055% | growth inhibition [2] -7.23% | viability increase [3] -1.7% | viability [4] 88.7% | viability [5] 95.1% | inhibition [6] 3.51% | RAM network inhibition [7] 3.66%

Cc1cc(NC(=O)CSc2ccc3nnc(-c4ccccn4)n3n2)no1
inactive: growth inhibition [1] -3.09% | growth inhibition [2] 10.1% | viability increase [3] -1.04% | viability [4] 102% | viability [5] 90.4% | inhibition [6] 0.535% | RAM network inhibition [7] 1.71%

CCN(CC)P1(=O)OC(c2cc(OC)c(OC)c(OC)c2)=Nc2c1c(C)nn2-c1ccccc1 (stereo not given)
inactive: growth inhibition [1] -7.12% | growth inhibition [2] -13.3% | viability increase [3] -2.38% | viability [4] 95.8% | viability [5] 92.8% | inhibition [6] 1.87% | RAM network inhibition [7] 2.4%

CC(=O)c1c(C)oc(C)c1CSCc1ccc(C(=O)O)o1
inactive: growth inhibition [1] -4.54% | growth inhibition [2] 0.22% | viability increase [3] -2.16% | viability [4] 95.7% | viability [5] 97.9% | inhibition [6] 0.665% | RAM network inhibition [7] 3.55%

CCN1C(=O)CS/C1=N\c1nccs1
inactive: growth inhibition [1] 1.12% | growth inhibition [2] 1.68% | viability increase [3] 0.86% | viability [4] 105% | viability [5] 105% | inhibition [6] 1.64% | RAM network inhibition [7] -1.23%

COc1ccc(CC(=O)N2CC3(C)CC2CC(C)(C)C3)cc1OC (stereo not given)
inactive: growth inhibition [1] -8.12% | growth inhibition [2] -2.29% | viability increase [3] -2.91% | viability [4] 92.7% | viability [5] 88.2% | inhibition [6] 2.62% | RAM network inhibition [7] 6.83%

O=C(NCc1cn2ccsc2n1)c1c(F)cccc1Cl
inactive: growth inhibition [1] -10.2% | growth inhibition [2] -8.81% | viability increase [3] 1.01% | viability [4] 107% | viability [5] 99.6% | inhibition [6] 0.93% | RAM network inhibition [7] 2.61%

COc1ccc(C2C(C(=O)c3ccco3)=C(O)C(=O)N2CCc2ccccc2)cc1OC (stereo not given)
inactive: growth inhibition [1] -12.1% | growth inhibition [2] 7.54% | viability increase [3] -1.95% | viability [4] 101% | viability [5] 92.5% | inhibition [6] 5.36% | RAM network inhibition [7] 4.36%

Cc1nn(-c2cccc(C(F)(F)F)c2)c(Cl)c1/C=N/n1cnnc1
inactive: growth inhibition [1] -2.49% | growth inhibition [2] 17% | viability increase [3] -6.44% | viability [4] 87.7% | viability [5] 85.7% | inhibition [6] -0.18% | RAM network inhibition [7] 1.77%
